Assay [1] in a line: Cytotoxicity of compound was determined visually in human diploid fibroblasts (HFF). The gist of the method: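 HFF cells are grown in MEM(E) with 10% FBS. Drug-induced cytopathology in uninfected cells of the HCMV plaque assay is scored 0 to 4+ at 35- and 60-fold magnification on the day of plaque staining. IC50 comes from regression against log concentration.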
The species entered for assay [2] is Homo sapiens. The experiment in a line: In vitro antiproliferative effect against growth rate of H. Ep.2 cells at 100 uM concentration. In kind it is functional. The gist of the method:
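H.Ep.2 cells receive compound at 100 μM. Growth is read by crystal violet A560-570 at days 0, 2 and 5 and expressed as growth rate, the slope of semilog cell number versus time as a percent of control.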

Assay [3] relates to L1210. The assay can be described thus: In vitro antiproliferative effect against growth rate of L1210 cells at 100 uM concentration. In kind it is functional, Mus musculus. The gist of the method: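 L1210 cells are held in static suspension in Fischer's medium with compound at 100 μM. Cell counts are taken at 0, 48 and 96 h. Growth rate is the semilog slope versus time as a percent of control.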

Assay [4] is filed under the species Homo sapiens. The experiment in a line: Concentration required to decrease the growth rate to 50% of control was evaluated by determining their ability to inhibit growth of H.Ep.2 cells in vitro. The conditions noted are these: HEp-2. In kind it is functional, cell-based. The gist of the method: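 H.Ep.2 cells are grown in MEM (Earle's salts) with 15% bovine calf serum under 5% CO2, and 2000 cells/well are plated in MEM with 5% serum. Compounds are added 1 day later. Growth is read by crystal violet staining (A560-570) at days 0, 2 and 5 after addition. Growth rate is Td(control)/Td(treated), and IC50 is the concentration halving growth rate.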

The subject of assay [5] is Human betaherpesvirus 5. The assay can be described thus: Concentration required to decrease the growth rate to 50% of control was evaluated against HCMV by using plaque reduction assay. It is filed as functional, organism-based. Summed up:
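HFF monolayers infected with about 50 PFU of HCMV Towne strain (plaque-purified P0 isolate) in a 0.2 mL inoculum. Compounds are dissolved in the overlay medium and plaques are counted. Percent inhibition is regressed linearly against log concentration to give the IC50. Acyclovir or ganciclovir serves as positive control. Values are averages of two to seven experiments.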
For orientation: In a plaque reduction assay, fewer plaques than in the control indicate reduced infectivity or spread.

The subject of a further assay is KB. The experiment in a line: Cytotoxicity of compound was determined by assaying cell growth in human neoplastic cell line(KB). It is filed as functional, cell-based. The gist of the method: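 KB cells (human epidermoid oral carcinoma) are grown in MEM(H) with 5% FBS. Growth is measured spectrophotometrically by crystal violet staining two days after drug treatment. IC50 comes from linear regression of percent inhibition against log concentration.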

Another assay relates to Human alphaherpesvirus 1. The assay can be described thus: Concentration required to decrease the growth rate to 50% of control was evaluated against HSV-1 by using enzyme immunoassay.
The test system of assay [6] is L1210. The experiment in a line: Concentration required to decrease the growth rate to 50% of control was evaluated by determining their ability to inhibit growth of L1210 cells in vitro. In kind it is functional, cell-based. The conditions noted are these: Mus musculus. The gist of the method: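 L1210 cells are grown in static suspension in Fischer's medium. Cell number is counted at 0, 48 and 96 h across a range of compound concentrations. Growth rate is the semilog slope as a percent of control; the 48–96 h rate is used if growth slowed. IC50 is the concentration giving 50% of control growth rate.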

In assay [7] the test system is Human betaherpesvirus 5. The experiment in a line: Concentration required to decrease the growth rate to 50% of control was evaluated against HCMV by using yield reduction assay. It is filed as functional.

Broadly, the IC50 is the concentration that inhibits the measured activity by half. One may read the IC90 as the concentration at which the effect reaches the 90% level. Low readings indicate greater potency, high ones weaker potency. `Nc1nncc2c1c(Br)cn2C1O[C@H](CO)[C@@H](O)[C@H]1O` (stereo partly drawn): the IC50 in [1] was found to be 100 µM; in the assay filed under Homo sapiens [4] it was 5.2 µM; in the assay with Human betaherpesvirus 5 [5] it was 90 µM; in the assay with KB, 12 µM; with Human alphaherpesvirus 1, 30 µM; with L1210 [6], 24 µM. This molecule also came in with an Of control in the assay filed under Homo sapiens [2] of 6%. This molecule also came in with a Control in the assay with L1210 [3] of 9%. Moreover, the 90% effect level with Human betaherpesvirus 5 [7] (IC90) was put at 2.2 µM.
In the case of `Nc1ncnc2c1c(Br)cn2[C@@H]1O[C@H](CO)[C@@H](O)[C@H]1O`, the IC50 in assay [1] is 1.2 µM; in the assay with Human betaherpesvirus 5 [5] it was 0.6 µM; in the assay on KB, 3 µM; in the assay with Human alphaherpesvirus 1, 4 µM. The molecule further gave a Control with L1210 [3] of 9%. The molecule also registered an IC90 in the assay with Human betaherpesvirus 5 [7] of 3.5 µM.
Consider `Nc1nncc2c1ccn2C1O[C@H](CO)[C@@H](O)[C@H]1O` (stereo partly drawn), for which the IC50 (in assay [1]; with Human betaherpesvirus 5 [5]; in the assay on Human alphaherpesvirus 1) was over 100 µM each time. The Control in the assay listed under Homo sapiens [2] turned out to be 93%; in the assay on L1210 [3], 100%.
For the molecule `Nc1ncnc2c1ccn2[C@@H]1O[C@H](CO)[C@@H](O)[C@H]1O` [TUBERCIDIN], the figures for the IC50 (in assay [1]; in the assay listed under Homo sapiens [4]; in the assay on KB) were 0.4 µM, 0.06 µM and 1 µM, respectively. For the same molecule, the Of control in the assay filed under Homo sapiens [2] is listed as 0%. The Control with L1210 [3] was found to be 0%.
For the molecule `Nc1nc2c(ncn2COC(CO)CO)c(=O)[nH]1` [GANCICLOVIR], the IC50 was over 100 µM in [1], 8.4 µM in the assay on Human betaherpesvirus 5 [5] and over 100 µM in the assay with KB. Further, the IC90 in the assay with Human betaherpesvirus 5 [7] worked out at 1.8 µM.
As to `Nc1nncc2c1ccn2C1O[C@H](CO)[C@@H](O)[C@@H]1O` (stereo partly drawn), the IC50 (in assay [1]; in the assay on Human betaherpesvirus 5 [5]; in the assay with Human alphaherpesvirus 1; in the assay with L1210 [6]) was over 100 µM in each case. The molecule also returned a Control with L1210 [3] of 88%.
In the case of `Nc1nc2c(ncn2COCCO)c(=O)[nH]1` [ACYCLOVIR], the IC50 in assay [1] was over 100 µM; in the assay with KB it was over 100 µM; in the assay on Human alphaherpesvirus 1, 3.4 µM. This molecule displayed an IC90 in the assay with Human betaherpesvirus 5 [7] of 90 µM.
